Published values pooled from the literature.
Compare with care: the assays were run in different laboratories.
Target: Tyrosine-protein kinase Mer (MERTK, Homo sapiens, UniProt Q12866)
One construct used (Q12866 21-999): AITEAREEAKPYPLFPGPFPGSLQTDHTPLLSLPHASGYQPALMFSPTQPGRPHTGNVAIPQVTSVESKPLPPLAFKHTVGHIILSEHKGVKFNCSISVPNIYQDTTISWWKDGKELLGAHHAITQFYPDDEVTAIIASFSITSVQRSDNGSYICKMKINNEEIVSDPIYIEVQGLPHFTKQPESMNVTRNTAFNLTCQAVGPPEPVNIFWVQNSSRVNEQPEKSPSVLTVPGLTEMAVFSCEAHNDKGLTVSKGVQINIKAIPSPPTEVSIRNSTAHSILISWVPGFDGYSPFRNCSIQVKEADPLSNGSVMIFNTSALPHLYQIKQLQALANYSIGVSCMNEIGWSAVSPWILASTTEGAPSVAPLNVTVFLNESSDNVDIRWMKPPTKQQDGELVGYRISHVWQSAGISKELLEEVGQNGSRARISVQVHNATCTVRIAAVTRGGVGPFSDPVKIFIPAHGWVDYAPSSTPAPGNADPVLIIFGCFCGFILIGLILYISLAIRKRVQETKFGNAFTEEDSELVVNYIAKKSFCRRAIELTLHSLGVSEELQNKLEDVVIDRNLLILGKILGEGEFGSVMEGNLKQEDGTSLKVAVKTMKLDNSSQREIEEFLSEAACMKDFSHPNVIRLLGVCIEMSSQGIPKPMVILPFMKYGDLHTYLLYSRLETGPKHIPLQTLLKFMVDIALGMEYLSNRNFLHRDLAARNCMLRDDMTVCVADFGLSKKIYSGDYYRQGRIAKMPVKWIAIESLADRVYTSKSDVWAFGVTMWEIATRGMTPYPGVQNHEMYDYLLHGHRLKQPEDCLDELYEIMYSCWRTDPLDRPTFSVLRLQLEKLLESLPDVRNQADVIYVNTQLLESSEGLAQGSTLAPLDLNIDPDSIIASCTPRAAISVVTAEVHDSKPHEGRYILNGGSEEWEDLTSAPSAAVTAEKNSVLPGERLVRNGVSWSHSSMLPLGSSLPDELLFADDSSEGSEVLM

| SMILES | assay | conditions | endpoint | result |
| --- | --- | --- | --- | --- |
| CCN(CC)CCNC(=O)c1c(C)[nH]c(/C=C2\C(=O)Nc3ccc(F)cc32)c1C | enzyme activity, inhibitor | 0.3 µM | inhibition | 94% |
| Cc1ccc(NC(=O)c2ccc(C)c(C(F)(F)F)c2)cc1C#Cc1nn(C2CCC(O)CC2)c2ncnc(N)c12 (stereo not drawn) | cell-free assay | 10 µM | remaining signal | 0% |
| CCCCN(CCCC)C(=O)CN1C[C@@H](c2cc(OC)c3c(c2)OCO3)[C@H](C(=O)O)[C@H]1CC(C)(C)CCC | cell-free assay, competition with immobilised ligand | 1 µM | remaining binding | 100% |
| O=C1Nc2ccc(Cl)cc2C1=Cc1cc(Cl)c(O)c(Cl)c1 | cell-free assay | 0.5 µM | remaining signal | 88.4% |
| Cc1ccc(Nc2nccc(N(C)c3ccc4c(C)n(C)nc4c3)n2)cc1S(N)(=O)=O | enzyme activity, inhibitor | 0.3 µM | inhibition | 32% |
| Cc1cc(NC(=O)c2cccc3cc(-c4cccc5[nH]nc(N)c45)ccc23)ccc1F | enzyme activity, inhibitor | 0.1 µM | activity vs control | 96% |
| CC(C)CC(=O)N1CCc2nc(-c3ccc(Br)cc3)nc(N(C)Cc3ccccc3)c2C1 | cell-free assay, competition with immobilised ligand | 0.1 µM | remaining binding | 100% |
| Cc1cnc(NC2CCOCC2)nc1-n1cnc(C(=O)NC(CN)c2cc(F)cc(Cl)c2)c1 (stereo not drawn) | enzyme activity, inhibitor, radiometric | 1 µM | remaining activity | 96% |
| CNC(=O)c1cc(Oc2ccc(NC(=O)Nc3ccc(Cl)c(C(F)(F)F)c3)cc2)ccn1 | enzyme activity, inhibitor | 0.3 µM | inhibition | 26% |
| CNCc1ccccc1-c1csc([C@@H](C)Nc2nc(C)nc3cc(OC)c(OC)cc23)c1 | cell-free assay, competition with immobilised ligand | 1 µM | remaining binding | 61% |
| COc1cc(Cl)c(C(=O)N[C@@H](CN[C@H]2CC[C@@H](N)CC2)Cc2ccc(C#N)cc2)cc1-c1ccc(CN[C@H](C)c2ccc(C)cc2)o1 | enzyme activity, inhibitor | 1 µM | remaining activity | 99% |
| CN1CCC2(CC1)NC(=O)c1c(c3ccc(Cl)c(Cl)c3n1C)C2C#N (racemic) | thermal stability, DSF | 10 µM | ΔTm | -0.4 °C |
| O=C(Nc1cnn(-c2csc(C(=O)NC3COC3)c2)c1)Nc1c(F)cccc1Cl | enzyme activity, inhibitor | 5 µM | remaining activity | 77.1% |
| Cn1c2c(Cl)c(Cl)ccc2c2cn[nH]c(=O)c21 | thermal stability, DSF | 10 µM | ΔTm | -0.5 °C |
| O=C1NC(=O)c2cc(Nc3ccc(F)cc3)c(Nc3ccc(F)cc3)cc21 | cell-free assay | 0.5 µM | remaining signal | 97.4% |
| CC(C)(C)c1nc(-c2cccc(NS(=O)(=O)c3c(F)cccc3F)c2F)c(-c2ccnc(N)n2)s1 | enzyme activity, inhibitor, radiometric | 1 µM | remaining activity | 115% |
| N#CCCc1ccc2c(c1)-c1[nH]c3ccc([N+](=O)[O-])cc3c1CC(=O)N2 | cell-free assay | 0.5 µM | remaining signal | 77.5% |
| O=C(NC[C@@H]1[C@H]2CN(C(=O)OCc3cc(C(F)(F)F)cc(C(F)(F)F)c3)C[C@@H]12)c1ccc2[nH]nnc2c1 | cell-free assay, competition with immobilised ligand | 1 µM | remaining binding | 100% |
| Cc1ccc(C(=O)Nc2ccc(CN3CCN(C)CC3)c(C(F)(F)F)c2)cc1C#Cc1cnc2cccnn12 | enzyme activity | 23.5 nM | remaining activity | 86% |
| Cn1c2c(c3ccc(Cl)c(Cl)c31)C(C#N)C1(CCOCC1)NC2=O (stereo not drawn) | thermal stability, DSF | 10 µM | ΔTm | -0.5 °C |
| CO[C@H]1CC[C@H](CNc2ccc(S(=O)(=O)NC(=O)c3ccc(N4CCN(CC5=C(c6ccc(Cl)cc6)CC(C)(C)CC5)CC4)cc3Oc3cnc4[nH]ccc4c3)cc2[N+](=O)[O-])CC1 | cell-free assay, competition with immobilised ligand | 1 µM | remaining binding | 85% |
| CC/C(=N\NC(=O)NCc1cccc(O)c1)c1ccc(O)c(C)c1O | enzyme activity, inhibitor | 0.1 µM | inhibition | 5% |
| Cn1c2c(c3ccc(Cl)c(Cl)c31)C(C#N)C1(CCCC1)NC2=O (stereo not drawn) | thermal stability, DSF | 10 µM | ΔTm | -0.5 °C |
| Cc1nccc(COC(=O)N2C[C@@H]3[C@@H](CNC(=O)c4ccc5[nH]nnc5c4)[C@@H]3C2)n1 | cell-free assay, competition with immobilised ligand | 1 µM | remaining binding | 100% |
| Cn1c2c(c3ccc(Cl)c(Cl)c31)C(C#N)C1(CCNCC1)NC2=O (racemic) | thermal stability, DSF | 10 µM | ΔTm | 0.5 °C |
| CCN(CC)c1ccc(C2=NNC(=O)CC2C)cc1[N+](=O)[O-] (stereo not drawn) | enzyme activity, inhibitor | 10 µM | remaining activity | 97% |
| Cc1c[nH]c2nccc(Oc3c(F)cc(Nc4cc(Cl)nc(N)n4)cc3F)c12 | cell-free assay, competition with immobilised ligand | 0.1 µM | remaining binding | 100% |
| Cn1c2c(c3ccc(Cl)c(Cl)c31)C(C#N)C(C)(C)NC2=O (stereo not drawn) | thermal stability, DSF | 10 µM | ΔTm | -0.9 °C |
| CNC(=O)Nc1ccc2c(c1)[C@@]1(CC2)OC(=O)N(CC(=O)N(Cc2ccc(F)cc2)[C@@H](C)C(F)(F)F)C1=O | cell-free assay, competition with immobilised ligand | 1 µM | remaining binding | 100% |
| COc1cc2ncnc(Nc3ccc(Oc4ccccc4)c(C)c3C)c2cc1OC | enzyme activity, inhibitor | 1 µM | inhibition | 28% |
